Results taken from ChEMBL document CHEMBL2163238, “Design, synthesis, and biological evaluation of N-alkylated deoxynojirimycin (DNJ) derivatives for the treatment of dengue virus infection” (J Med Chem, 2012).

Tests used:
[1] = Selectivity index, ratio of CC50 for BHK cells to EC50 for DENV-2 NGC infected in BHK cells
How it was run: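 BHK cells infected with DENV-2 New Guinea C at MOI 0.01 for 1 h, then compounds at 0.1–100 μM for 48 h at 37 °C. Supernatant titrated on Vero cells under 0.5% methylcellulose, 3–5 days; foci by 4G2 immunostaining or crystal violet plaques. EC50 from yield curves; MTT CC50 in uninfected BHK; SI = CC50/EC50.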

[2] = test system: dengue virus type 2; assay: Antiviral activity against 0.01 MOI DENV-2 NGC infected in BHK cells assessed as reduction in viral titer after 48 hrs; assay type: functional, organism-based
How it was run: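 BHK cells infected with DENV-2 New Guinea C at MOI 0.01 for 1 h. Inoculum removed, then compounds at 0.1–100 μM for 48 h at 37 °C. Supernatants titrated on Vero monolayers as 10-fold dilutions under 0.5% methylcellulose for 3–5 days. Foci detected by 4G2 immunostaining or crystal violet plaques. EC50 from dose–response curves, mean of 3 independent experiments.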

[3] = Selectivity index, ratio of CC50 for MDBK cells to EC50 for BVDV NADL infected in MDBK cells
How it was run: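 MDBK cells infected with BVDV NADL at MOI 1, 1 h at 37 °C, washed, then compounds at 0.1–100 μM. Media harvested at 22 h, plaque-titrated on MDBK under 1% methylcellulose for 3 days, neutral red or direct count. EC50 from yield curves; MTT CC50 in uninfected MDBK; SI = CC50/EC50.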

[4] = Cytotoxicity against MDBK cells assessed as cell viability by MTT assay; assay type: cell-based, Bos taurus; settings: cattle
[5] = Antiviral activity against 1 MOI BVDV NADL infected in MDBK cells assessed as reduction in viral titer after 22 hrs; assay type: functional, cell-based, Bovine viral diarrhea virus 1-NADL
How it was run: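 MDBK cells (2×10^5) infected 24 h after seeding with BVDV NADL at MOI 1, with 1 h adsorption at 37 °C. Washed, then compounds at 0.1–100 μM. Media harvested 22 h post-infection and plaque-titrated on MDBK under 1% methylcellulose for 3 days. Plaques counted directly or after neutral red staining. EC50 from dose–response curves, mean of 3 independent experiments.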

[6] = Cytotoxicity against BHK cells assessed as cell viability by MTT assay; assay type: cell-based, Mesocricetus auratus; settings: hamster
[7] = Bovine viral diarrhea virus isolates and strains, MDBK, 22 h

Structure (SMILES) | Ratio CC50/EC50 [1] | EC50 [2] [µM] | Ratio CC50/EC50 [3] | CC50 [4] [µM] | EC50 [5, 7] [µM] | CC50 [6] [µM] | EC50 ([5]; mdbk) [µM]
OC[C@@H]1[C@@H](O)[C@H](O)[C@@H](O)CN1CC/C=C\CCOc1cc(F)ccc1F | >59 | 8.5 | >250 | > 500 | 2 | – | –
CCCOc1ccc(CCCN2C[C@H](O)[C@@H](O)[C@H](O)[C@H]2CO)cc1 | >1000 | 0.5 | >2500 | > 500 | 0.2 | > 500 | –
OC[C@@H]1[C@@H](O)[C@H](O)[C@@H](O)CN1CCCc1ccccc1OC1CCCCC1 | – | – | >175 | 420 | 24 | – | –
Cc1ccc(C(C)(C)C)c(OCCCCCCN2C[C@H](O)[C@@H](O)[C@H](O)[C@H]2CO)c1 | – | – | 142 | 85 | 0.6 | – | –
OC[C@@H]1[C@@H](O)[C@H](O)[C@@H](O)CN1CCCCCCOc1ccccc1F | – | – | >179 | > 500 | 2.8 | – | –
CCC(CC)OCCCCCCN1C[C@H](O)[C@@H](O)[C@H](O)[C@H]1CO | – | – | 150 | 450 | 3 | – | –
CCCC1CCCCC1OCCCCCCN1C[C@H](O)[C@@H](O)[C@H](O)[C@H]1CO (some centres not stated) | – | – | 300 | 150 | 0.5 | – | –
COc1ccc(OCCCCCCN2C[C@H](O)[C@@H](O)[C@H](O)[C@H]2CO)cc1 | >125 | 4 | >500 | > 500 | 1 | > 500 | –
CC1CC(OCCCCCCN2C[C@H](O)[C@@H](O)[C@H](O)[C@H]2CO)CC(C)(C)C1 (some centres not stated) | – | – | 312 | 250 | 0.8 | – | –
CC1CCC(OCCCCCCN2C[C@H](O)[C@@H](O)[C@H](O)[C@H]2CO)CC1C (some centres not stated) | > 1250 | 0.4 | >143 | > 500 | 3.5 | > 500 | –
Cc1ccc(C(C)C)c(OCCCCCCN2C[C@H](O)[C@@H](O)[C@H](O)[C@H]2CO)c1 | – | – | 103 | 62 | 0.6 | – | –
OC[C@@H]1[C@@H](O)[C@H](O)[C@@H](O)CN1CCCc1cccc(OC2CCCCC2)c1 | – | – | 111 | 390 | 3.5 | – | –
OC[C@@H]1[C@@H](O)[C@H](O)[C@@H](O)CN1CCCCCCOC1CCCC1 | >357 | 1.4 | >1667 | > 500 | 0.3 | > 500 | –
OC[C@@H]1[C@@H](O)[C@H](O)[C@@H](O)CN1CCCCCCOc1ccccc1C(F)(F)F | – | – | >500 | > 500 | 1 | – | –
OC[C@@H]1[C@@H](O)[C@H](O)[C@@H](O)CN1CCCCCCOc1ccc(F)cc1 | >455 | 1.1 | >1667 | > 500 | 0.3 | > 500 | –
OC[C@@H]1[C@@H](O)[C@H](O)[C@@H](O)CN1CCCCCCOc1c(F)cc(F)cc1F | – | – | >100 | > 500 | 5 | – | –
CCC1CCCCC1OCCCCCCN1C[C@H](O)[C@@H](O)[C@H](O)[C@H]1CO (some centres not stated) | – | – | 300 | 450 | 1.5 | – | –
OC[C@@H]1[C@@H](O)[C@H](O)[C@@H](O)CN1CCCCCCOC1CCCCC1C1CCCCC1 (some centres not stated) | – | – | 400 | 200 | 0.5 | – | –
Cc1cccc(OCCCCCCN2C[C@H](O)[C@@H](O)[C@H](O)[C@H]2CO)c1.Cl | – | – | >1250 | – | – | – | 0.4

Structure (SMILES) | Ratio CC50/EC50 [1] | EC50 [2] [µM] | Ratio CC50/EC50 [3] | CC50 [4] [µM] | EC50 [5, 7] [µM] | CC50 [6] [µM] | EC50 ([5]; mdbk) [µM]
CCCCCCCCCN1C[C@H](O)[C@@H](O)[C@H](O)[C@H]1CO | – | – | 318 | 350 | 1.1 | – | –
CC(C)C(OCCCCCCN1C[C@H](O)[C@@H](O)[C@H](O)[C@H]1CO)C(C)C | – | – | >67 | > 500 | 7.5 | – | –
OC[C@@H]1[C@@H](O)[C@H](O)[C@@H](O)CN1CCCc1ccc(OC2CCCCC2)cc1 | – | – | 54 | 295 | 5.5 | – | –
OC[C@@H]1[C@@H](O)[C@H](O)[C@@H](O)CN1CCC#CCCOc1cc(F)ccc1F | >25 | 20 | >11 | > 500 | 47 | > 500 | –
CC1CCCC(OCCCCCCN2C[C@H](O)[C@@H](O)[C@H](O)[C@H]2CO)C1C (some centres not stated) | – | – | >417 | > 500 | 1.2 | – | –
CC1CCCC(OCCCCCCN2C[C@H](O)[C@@H](O)[C@H](O)[C@H]2CO)C1 (some centres not stated) | – | – | >1667 | > 500 | 0.3 | – | –
CCC1CCC(OCCCCCCN2C[C@H](O)[C@@H](O)[C@H](O)[C@H]2CO)CC1 (some centres not stated) | 1583 | 0.3 | >1250 | > 500 | 0.4 | 475 | –
CC/C=C\CCCCCN1C[C@H](O)[C@@H](O)[C@H](O)[C@H]1CO | – | – | >45 | > 500 | 11 | – | –
OC[C@@H]1[C@@H](O)[C@H](O)[C@@H](O)CN1CCCCCCOc1ccc(OC(F)(F)F)cc1 | >833 | 0.6 | >385 | > 500 | 1.3 | > 500 | –
Cc1ccc(C(C)C)cc1OCCCCCCN1C[C@H](O)[C@@H](O)[C@H](O)[C@H]1CO | – | – | 129 | 90 | 0.7 | – | –
CCCCC1CCC(OCCCCCCN2C[C@H](O)[C@@H](O)[C@H](O)[C@H]2CO)CC1 (some centres not stated) | – | – | 106 | 190 | 1.8 | – | –
CCCOc1ccccc1CCCN1C[C@H](O)[C@@H](O)[C@H](O)[C@H]1CO | >156 | 3.2 | >625 | > 500 | 0.8 | > 500 | –
OC[C@@H]1[C@@H](O)[C@H](O)[C@@H](O)CN1CCCCCCOc1c(F)c(F)c(F)c(F)c1F | >294 | 1.7 | >500 | > 500 | 1 | > 500 | –
OC[C@@H]1[C@@H](O)[C@H](O)[C@@H](O)CN1CCCCCCOc1ccc(C(F)(F)F)cc1 | 362 | 1.3 | >455 | > 500 | 1.1 | 470 | –
OC[C@@H]1[C@@H](O)[C@H](O)[C@@H](O)CN1CCCCCCOc1cccnc1 | – | – | >200 | > 500 | 2.5 | – | –
CCCCCC#CCCN1C[C@H](O)[C@@H](O)[C@H](O)[C@H]1CO | – | – | – | > 500 | > 100 | – | –
OC[C@@H]1[C@@H](O)[C@H](O)[C@@H](O)CN1CCCCCCOc1ccccc1 | >294 | 1.7 | >556 | > 500 | 0.9 | > 500 | –
OC[C@@H]1[C@@H](O)[C@H](O)[C@@H](O)CN1CC/C=C/CCOc1cc(F)ccc1F | >227 | 2.2 | >556 | – | 0.9 | > 500 | –
OC[C@@H]1[C@@H](O)[C@H](O)[C@@H](O)CN1CCCCCCOc1cc(Cl)ccc1Cl | – | – | 213 | 320 | 1.5 | – | –
